Each structure is given as a SMILES string. Calls of active or inactive are those of the source. No cut-off for these calls is given here.

The test system of test [1] is KB. Kind of test: Antiproliferative activity against human KB cells incubated for 48 hrs by SRB assay. The test is classed as functional. The procedure, abridged: (§1)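 KB parental and resistant sublines kept in RPMI 1640 with 5% FBS at 37 °C, 5% CO2. Cells plated, left overnight, then given graded compound concentrations for 48 h. A time-zero plate was fixed with 10% TCA at dosing. Cells were stained with 0.4% SRB in 1% acetic acid, unbound dye washed off, bound dye dissolved in 10 mM Tris base, and absorbance read at 515 nm.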

Test [2] can be described thus: Antiproliferative activity against human KB-VIN cells incubated for 48 hrs by SRB assay. The test is classed as functional. As to conditions: KBVIN. The procedure, abridged:
as §1

Test [3] is described as follows: Antiproliferative activity against human KB7D cells incubated for 48 hrs by SRB assay. In kind it is functional. The procedure, abridged: as §1
The target of test [4] is Histone deacetylase 1 (Homo sapiens, UniProt Q13547). Description: Inhibition of recombinant human full-length C-terminal FLAG-His tagged HDAC1 (1 to 482 residues) expressed in Sf21 insect cells using RHK-K(Ac)-AMC as substrate measured after 60 mins by fluorescence assay.
Histone deacetylase 1, sequence (Q13547 whole entry, the tested form may be a part): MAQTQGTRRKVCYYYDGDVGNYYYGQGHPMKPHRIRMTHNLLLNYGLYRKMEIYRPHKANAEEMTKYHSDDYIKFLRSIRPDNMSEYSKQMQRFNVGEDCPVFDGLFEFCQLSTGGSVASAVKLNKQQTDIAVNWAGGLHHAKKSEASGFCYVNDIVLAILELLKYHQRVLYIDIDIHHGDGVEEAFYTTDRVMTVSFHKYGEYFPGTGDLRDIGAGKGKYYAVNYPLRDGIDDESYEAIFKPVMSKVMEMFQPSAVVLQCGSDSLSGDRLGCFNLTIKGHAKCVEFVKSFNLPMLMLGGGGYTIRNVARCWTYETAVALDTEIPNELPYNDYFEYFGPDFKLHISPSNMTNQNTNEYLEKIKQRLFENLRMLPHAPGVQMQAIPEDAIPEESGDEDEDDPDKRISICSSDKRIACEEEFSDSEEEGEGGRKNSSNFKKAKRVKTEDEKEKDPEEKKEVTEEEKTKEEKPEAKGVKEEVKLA
For test [5], the target named is Histone deacetylase 2 (Homo sapiens, UniProt Q92769). Description: Inhibition of recombinant human C-terminal GST-tagged HDAC2 (1 to 488 residues) expressed in baculovirus infected insect cells using RHKKAc-AMC as substrate measured after 60 mins by fluorescence assay.
Histone deacetylase 2, sequence (Q92769 whole entry, the tested form may be a part): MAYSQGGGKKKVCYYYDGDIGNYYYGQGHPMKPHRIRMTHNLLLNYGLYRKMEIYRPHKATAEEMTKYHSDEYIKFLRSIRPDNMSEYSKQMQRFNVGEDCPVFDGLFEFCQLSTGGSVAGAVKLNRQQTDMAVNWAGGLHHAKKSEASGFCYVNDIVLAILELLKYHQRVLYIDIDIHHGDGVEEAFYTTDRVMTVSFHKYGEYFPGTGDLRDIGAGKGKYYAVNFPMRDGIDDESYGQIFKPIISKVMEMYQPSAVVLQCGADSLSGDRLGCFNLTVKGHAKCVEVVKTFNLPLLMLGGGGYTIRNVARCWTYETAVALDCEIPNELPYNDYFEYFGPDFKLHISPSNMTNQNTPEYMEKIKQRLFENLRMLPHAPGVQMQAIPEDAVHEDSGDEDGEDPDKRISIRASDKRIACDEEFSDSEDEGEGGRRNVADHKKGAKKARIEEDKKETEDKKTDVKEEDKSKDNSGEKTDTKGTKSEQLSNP
Test [6] deals with Histone deacetylase 3/Nuclear receptor corepressor 2 (HDAC3/NCoR2) (Homo sapiens, UniProt O15379). Kind of test: Inhibition of human recombinant HDAC3/NCOR2 using RHKKAc-AMC as substrate measured after 60 mins by fluorescence assay. The test is classed as protein-complex assay.
Histone deacetylase 3/Nuclear receptor corepressor 2 (HDAC3/NCoR2), sequence (O15379 whole entry): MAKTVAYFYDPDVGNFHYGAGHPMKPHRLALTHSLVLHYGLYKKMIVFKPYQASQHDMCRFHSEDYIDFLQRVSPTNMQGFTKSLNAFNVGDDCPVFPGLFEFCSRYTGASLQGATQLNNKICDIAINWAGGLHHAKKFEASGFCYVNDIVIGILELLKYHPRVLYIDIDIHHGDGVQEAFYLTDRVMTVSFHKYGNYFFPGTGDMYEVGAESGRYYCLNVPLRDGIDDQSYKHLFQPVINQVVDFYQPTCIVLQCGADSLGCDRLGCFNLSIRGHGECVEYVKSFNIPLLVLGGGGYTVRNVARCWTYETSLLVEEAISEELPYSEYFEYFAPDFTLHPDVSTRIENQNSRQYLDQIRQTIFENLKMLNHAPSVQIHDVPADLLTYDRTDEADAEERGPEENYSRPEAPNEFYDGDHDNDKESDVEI
Histone deacetylase 3/Nuclear receptor corepressor 2 (HDAC3/NCoR2), sequence (Q9Y618 whole entry, further chain): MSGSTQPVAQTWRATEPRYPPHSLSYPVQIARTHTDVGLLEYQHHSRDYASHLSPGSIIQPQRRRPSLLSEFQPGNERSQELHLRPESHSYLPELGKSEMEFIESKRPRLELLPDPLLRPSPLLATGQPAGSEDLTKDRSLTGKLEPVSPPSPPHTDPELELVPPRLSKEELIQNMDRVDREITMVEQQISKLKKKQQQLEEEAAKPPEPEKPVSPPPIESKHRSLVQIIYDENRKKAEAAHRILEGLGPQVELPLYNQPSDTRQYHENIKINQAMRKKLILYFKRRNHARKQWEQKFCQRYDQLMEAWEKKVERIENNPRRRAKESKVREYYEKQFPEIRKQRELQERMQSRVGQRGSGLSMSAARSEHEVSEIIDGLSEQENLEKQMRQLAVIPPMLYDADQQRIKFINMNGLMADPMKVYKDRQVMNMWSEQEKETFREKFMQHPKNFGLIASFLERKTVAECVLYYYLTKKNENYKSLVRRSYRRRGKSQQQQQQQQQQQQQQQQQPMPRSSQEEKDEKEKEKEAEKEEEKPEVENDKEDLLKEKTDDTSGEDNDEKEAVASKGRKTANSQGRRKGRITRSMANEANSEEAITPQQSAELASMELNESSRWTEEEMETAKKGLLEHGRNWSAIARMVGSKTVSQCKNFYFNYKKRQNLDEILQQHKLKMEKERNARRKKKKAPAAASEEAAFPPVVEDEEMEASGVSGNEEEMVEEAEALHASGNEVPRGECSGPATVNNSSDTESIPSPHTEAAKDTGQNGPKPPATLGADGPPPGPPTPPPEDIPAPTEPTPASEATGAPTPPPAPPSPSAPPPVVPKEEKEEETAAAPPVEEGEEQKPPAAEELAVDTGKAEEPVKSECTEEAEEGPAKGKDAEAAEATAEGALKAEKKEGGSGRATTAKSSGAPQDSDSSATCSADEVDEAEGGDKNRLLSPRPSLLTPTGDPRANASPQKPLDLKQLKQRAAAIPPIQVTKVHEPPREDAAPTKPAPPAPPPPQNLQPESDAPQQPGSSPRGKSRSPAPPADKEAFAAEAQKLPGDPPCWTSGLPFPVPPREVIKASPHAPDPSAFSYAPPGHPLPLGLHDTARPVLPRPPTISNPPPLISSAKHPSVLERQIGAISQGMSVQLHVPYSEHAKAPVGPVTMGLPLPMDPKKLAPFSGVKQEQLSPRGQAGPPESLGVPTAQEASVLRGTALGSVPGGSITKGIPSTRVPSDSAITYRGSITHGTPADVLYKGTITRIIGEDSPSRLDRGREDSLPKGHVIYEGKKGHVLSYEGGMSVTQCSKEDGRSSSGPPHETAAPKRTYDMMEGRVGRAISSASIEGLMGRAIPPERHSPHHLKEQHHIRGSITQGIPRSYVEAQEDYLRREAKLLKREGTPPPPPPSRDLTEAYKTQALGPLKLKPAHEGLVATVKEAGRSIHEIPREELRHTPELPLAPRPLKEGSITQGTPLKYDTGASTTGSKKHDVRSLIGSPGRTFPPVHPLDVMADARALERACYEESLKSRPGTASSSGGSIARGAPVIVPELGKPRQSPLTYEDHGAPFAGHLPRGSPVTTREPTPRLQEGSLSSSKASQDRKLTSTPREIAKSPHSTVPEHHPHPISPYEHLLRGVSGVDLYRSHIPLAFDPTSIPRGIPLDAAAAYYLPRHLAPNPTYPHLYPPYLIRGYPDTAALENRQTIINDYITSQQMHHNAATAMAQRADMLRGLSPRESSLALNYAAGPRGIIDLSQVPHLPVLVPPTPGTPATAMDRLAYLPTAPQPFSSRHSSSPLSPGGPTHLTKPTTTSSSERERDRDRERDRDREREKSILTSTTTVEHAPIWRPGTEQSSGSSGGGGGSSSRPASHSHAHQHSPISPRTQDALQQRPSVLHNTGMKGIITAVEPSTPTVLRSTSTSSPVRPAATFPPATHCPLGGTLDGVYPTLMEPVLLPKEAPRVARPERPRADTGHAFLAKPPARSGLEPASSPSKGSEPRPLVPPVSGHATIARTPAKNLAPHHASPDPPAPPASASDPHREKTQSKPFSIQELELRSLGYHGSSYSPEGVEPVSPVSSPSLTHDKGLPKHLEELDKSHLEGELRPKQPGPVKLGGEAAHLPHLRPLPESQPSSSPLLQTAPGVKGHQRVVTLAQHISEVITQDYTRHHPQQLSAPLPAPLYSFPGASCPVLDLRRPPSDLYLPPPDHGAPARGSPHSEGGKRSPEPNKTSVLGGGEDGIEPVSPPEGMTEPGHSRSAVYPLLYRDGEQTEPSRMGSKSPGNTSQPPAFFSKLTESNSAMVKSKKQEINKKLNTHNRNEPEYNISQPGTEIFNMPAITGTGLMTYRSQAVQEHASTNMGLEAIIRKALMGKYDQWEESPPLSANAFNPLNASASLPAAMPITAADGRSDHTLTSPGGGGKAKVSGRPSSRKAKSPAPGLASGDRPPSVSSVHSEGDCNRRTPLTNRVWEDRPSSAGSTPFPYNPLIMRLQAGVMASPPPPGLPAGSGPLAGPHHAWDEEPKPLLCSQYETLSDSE
Test [7] concerns the target T1, Histone deacetylase 8 (Homo sapiens, UniProt Q9BY41).
T1 sequence (Q9BY41 whole entry): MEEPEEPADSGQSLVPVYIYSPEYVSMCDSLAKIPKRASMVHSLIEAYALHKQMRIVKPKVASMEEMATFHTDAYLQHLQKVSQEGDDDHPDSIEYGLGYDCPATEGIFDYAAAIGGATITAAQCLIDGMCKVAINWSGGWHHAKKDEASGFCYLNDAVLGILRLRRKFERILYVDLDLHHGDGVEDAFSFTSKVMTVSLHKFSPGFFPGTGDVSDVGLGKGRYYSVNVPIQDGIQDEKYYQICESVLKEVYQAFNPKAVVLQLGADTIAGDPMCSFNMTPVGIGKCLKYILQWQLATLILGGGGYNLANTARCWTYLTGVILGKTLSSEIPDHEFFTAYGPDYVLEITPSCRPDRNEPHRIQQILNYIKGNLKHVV
Kind of test: Inhibition of human recombinant HDAC8 using RHKAcKAc-AMC as substrate measured after 60 mins by fluorescence assay.

For test [8], the system named is KB-VIN. Description: Induction of apoptosis in human KB-VIN cells assessed as increase in cleaved PARP expression at 0.01 to 0.5 uM by Western blot analysis. In kind it is functional, cell-based. As to conditions: dose 0.01-0.5 µM. The procedure, abridged:
(§2)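 Resistant KB cells attached overnight, then drug-treated at the stated concentrations and times (24 h or 48 h). Lysates were immunoblotted for cleaved PARP, caspase-3, -8 and -9, and γH2AX, with anti-mouse or anti-rabbit IgG secondaries.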

Test [9] relates to KB-VIN. Kind of test: Induction of apoptosis in human KB-VIN cells assessed as increase in cleaved caspase-8 expression at 0.01 to 0.5 uM by Western blot analysis. The test is classed as functional, cell-based. As to conditions: dose 0.01-0.5 µM. The procedure, abridged:
as §2

For test [10], the system named is KB-VIN. Description: Induction of apoptosis in human KB-VIN cells assessed as increase in cleaved caspase-3 expression at 0.01 to 0.5 uM by Western blot analysis. In kind it is functional, cell-based. Conditions: dose 0.01-0.5 µM. The procedure, abridged:
as §2

In test [11] the test system is KB-VIN. Kind of test: Induction of apoptosis in human KB-VIN cells assessed as increase in cleaved caspase-9 expression at 0.01 to 0.5 uM by Western blot analysis. The test is classed as functional, cell-based. As to conditions: dose 0.01-0.5 µM. The procedure, abridged:
as §2

The test system of test [12] is KB7D. Kind of test: Induction of apoptosis in human KB7D cells assessed as increase in activated gammaH2AX expression measured after 24 hrs by Western blot analysis. The test is classed as functional, cell-based. The procedure, abridged: as §2

In the case of `Nc1ccccc1NC(=O)c1ccc(CCc2ccccc2NS(=O)(=O)c2ccc(F)cc2)cc1`, it took 884 nM to inhibit growth in [1] by half (GI50).

Take `COc1ccc(S(=O)(=O)Nc2ccccc2CCc2ccc(C(=O)Nc3cccc(N)c3)cc2)cc1`: the GI50 in test [1] turned out to be 697 nM.

Regarding `COc1cccc(S(=O)(=O)Nc2ccccc2CCc2ccc(C(=O)Nc3ccccc3N)cc2)c1`, halving of growth in test [1] (GI50) required 462 nM.

Consider `COc1ccc(S(=O)(=O)Nc2ccccc2CCc2ccc(C(=O)Nc3ccccc3N)cc2)cc1OC`, for which growth in test [1] was halved (GI50) at 888 nM.

For `COc1ccc(S(=O)(=O)Nc2ccc(CCc3ccc(C(=O)Nc4ccccc4N)cc3)cc2)cc1`, in [1], the GI50 is > 10000 nM.

For `N#Cc1ccc(S(=O)(=O)Nc2ccccc2CCc2ccc(C(=O)Nc3ccccc3N)cc2)cc1`, the GI50 in test [1] was determined as 790 nM.

With `COc1ccc(S(=O)(=O)Nc2cccc(CCc3ccc(C(=O)Nc4ccccc4N)cc3)c2)cc1`, the GI50 in test [1] was found to be 678 nM.

The compound `COc1ccc(S(=O)(=O)Nc2ccccc2/C=C/c2ccc(C(=O)Nc3ccccc3N)cc2)cc1` gave a GI50 in test [1] of 660 nM.

Turning to `COc1ccc(S(=O)(=O)Nc2ccccc2CCc2ccc(C(=O)NO)cc2)cc1`, the GI50 in test [1] was > 10000 nM.

In the case of `COc1ccc(S(=O)(=O)Nc2ccccc2CCc2ccc(C(=O)Nc3cc(F)ccc3N)cc2)cc1`, the concentration for 50% growth inhibition (GI50) in [1] is 66 nM; in [2], 29 nM; in test [3], 12 nM. Further, the IC50 in test [4] was > 10 µM; in test [5] it was 9.08 µM; in test [6] it was 1750 nM; in test [7], > 10 µM. The result in test [8], in [9], in [10] and in test [11] was Active.

For the compound `COc1ccc(S(=O)(=O)Nc2ccccc2CCc2ccc(C(=O)Nc3ccccc3)cc2)cc1`, in test [1], growth was halved (GI50) at 137 nM.

Regarding `COc1ccc(S(=O)(=O)Nc2ccccc2CCc2ccc(C(=O)Nc3ccccc3N)cc2)cc1`, the GI50 worked out at 23 nM in [1], 31 nM in test [2] and 22 nM in [3]. The IC50 in test [4] is 1.19 µM; in test [5], > 10 µM; in test [6] it was 2550 nM; in test [7], > 10 µM. For the same compound, the result in test [8], in test [9], in test [10] and in [11] was Active.

Regarding `COc1ccc(S(=O)(=O)Nc2ccccc2OCc2ccc(C(=O)Nc3ccccc3N)cc2)cc1`, the GI50 was found to be 60 nM in test [1], 42 nM in [2] and 62 nM in test [3]. The IC50 in test [4] is 5.45 µM; in [5], 4.95 µM; in test [6], 7920 nM; in test [7] it was > 10 µM.

Compound `Nc1ccccc1NC(=O)c1ccc(CCc2ccccc2NS(=O)(=O)c2ccc(Cl)cc2)cc1` yielded a GI50 in test [1] of 448 nM.

`Nc1ccccc1NC(=O)c1ccc(CCc2ccccc2NS(=O)(=O)c2ccc(Br)cc2)cc1` registered a GI50 in test [1] of 124 nM.

Compound `Nc1ccccc1NC(=O)c1ccc(CCc2ccccc2NS(=O)(=O)c2ccccc2)cc1` had a GI50 in [1] of 456 nM.

Consider `Nc1ccccc1NC(=O)c1ccc(CCc2ccccc2)cc1`, for which, in test [1], the GI50 is > 10000 nM.

In test [1], `COc1ccc(S(=O)(=O)Nc2ccccc2-c2ccc(C(=O)Nc3ccccc3N)cc2)cc1` came in with a GI50 of 442 nM.

In the case of `COc1ccc(S(=O)(=O)Nc2ccccc2CCc2ccc(C(=O)Nc3ccc(N)cc3)cc2)cc1`, the GI50 in [1] was 286 nM.

With `COc1cc([C@@H]2c3cc4c(cc3[C@@H](O[C@@H]3O[C@@H]5CO[C@@H](C)O[C@H]5[C@H](O)[C@H]3O)[C@H]3COC(=O)[C@H]23)OCO4)cc(OC)c1O` [ETOPOSIDE], the GI50 came out at 8390 nM in [1] and 98600 nM in test [3]. In addition, the result in test [12] was Active.

`COc1ccc(S(=O)(=O)Nc2ccccc2CCc2ccccc2)cc1` yielded a GI50 in test [1] of 4410 nM.

In turn, `COc1ccc(S(=O)(=O)Nc2ccccc2CCc2ccc(C(=O)Nc3ccccc3O)cc2)cc1` displayed a GI50 in test [1] of 472 nM.
